Test results as given in ChEMBL document CHEMBL5260793, “Novel pyrazolo[3,4-d]pyrimidine with 4-(1H-benzimidazol-2-yl)-phenylamine as broad spectrum anticancer agents: Synthesis, cell based assay, topoisomerase inhibition, DNA intercalation and bovine serum albumin studies” (Eur J Med Chem, 2017).
Active and inactive are the calls of the source. The rule behind the calls is not given here.

What was measured:
[1] = system: Panel CNS (Carcinoma cell lines); assay: Anticancer activity against human Panel CNS (Carcinoma cell lines) assessed as cell growth inhibition incubated for 48 hrs by Sulphorhodamine B assay; format: functional
Outline: (§1)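 NCI-60 five-dose screen. Cells in RPMI 1640 with 5% FBS and 2 mM L-glutamine were plated at 5,000–40,000 cells/well and held 24 h before dosing. Compounds came from DMSO stocks and were given at five concentrations (10-fold or ½-log dilutions) for 48 h at 37 °C. Adherent cells were TCA-fixed and stained with SRB; A515 was read. GI50 was set from growth = 50% and TGI from Ti = Tz, using Tz/C/Ti.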

[2] = system: Panel renal (Carcinoma cell lines); assay: Anticancer activity against human Panel renal (Carcinoma cell lines) assessed as total growth inhibition incubated for 48 hrs by Sulphorhodamine B assay; format: functional
[3] = system: Panel melanoma (Carcinoma cell lines); assay: Anticancer activity against human Panel melanoma (Carcinoma cell lines) assessed as lethality incubated for 48 hrs by Sulphorhodamine B assay; format: functional
Calf thymus DNA [4] = assay: Displacement of Ethidium bromide from calf thymus DNA/EtBr complex assessed as decrease in fluorescent intensity by fluorescence based EtBr-displacement assay; format: nucleic-acid assay; settings: Bos taurus
Outline: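 ct-DNA (0–20 μM) was pre-mixed with ethidium bromide, diluted from a 1 mM stock. Compound was then added in 2 μM steps up to 50 μM, with mixing after each addition. Emission was recorded with excitation at 480 nm.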

Calf thymus DNA [5] = assay: Binding affinity to calf thymus DNA assessed as hypochromicity at pH 7.4 at 10 uM by UV-vis absorption spectroscopy; format: nucleic-acid assay; settings: Bos taurus
Outline: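 Absorption titration at 300 K in a 1 cm cell, background subtracted. Compound was fixed (10 μM per legend; 20 μM in methods) with ct-DNA added up to 15–20 μM in 10 mM phosphate buffer, pH 7.4 (A260/A280 1.82). A buffer-addition control was run. K was taken from the 1/(Af−Aobs) vs 1/[DNA] fit.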

[6] = system: Panel melanoma (Carcinoma cell lines); assay: Anticancer activity against human Panel melanoma (Carcinoma cell lines) assessed as total growth inhibition incubated for 48 hrs by Sulphorhodamine B assay; format: functional; outline: as §1
[7] = system: Panel ovarian (Carcinoma cell lines); assay: Anticancer activity against human Panel ovarian (Carcinoma cell lines) assessed as lethality incubated for 48 hrs by Sulphorhodamine B assay; format: functional
[8] = system: Panel renal (Carcinoma cell lines); assay: Anticancer activity against human Panel renal (Carcinoma cell lines) assessed as lethality incubated for 48 hrs by Sulphorhodamine B assay; format: functional
[9] = system: Panel colon (Carcinoma cell lines); assay: Anticancer activity against human Panel colon (Carcinoma cell lines) assessed as cell growth inhibition incubated for 48 hrs by Sulphorhodamine B assay; format: functional; outline: as §1
[10] = Anticancer activity against human Non-small cell lung cancer cell line assessed as cell growth inhibition incubated for 48 hrs by Sulphorhodamine B assay; format: functional; outline: as §1
[11] = system: Panel breast (Carcinoma cell lines); assay: Anticancer activity against human Panel breast (Carcinoma cell lines) assessed as cell growth inhibition incubated for 48 hrs by Sulphorhodamine B assay; format: functional; outline: as §1
[12] = system: Panel breast (Carcinoma cell lines); assay: Anticancer activity against human Panel breast (Carcinoma cell lines) assessed as total growth inhibition incubated for 48 hrs by Sulphorhodamine B assay; format: functional; outline: as §1
[13] = system: Panel prostate (Carcinoma cell lines); assay: Anticancer activity against human Panel prostate (Carcinoma cell lines) assessed as total growth inhibition incubated for 48 hrs by Sulphorhodamine B assay; format: functional; outline: as §1
[14] = system: Panel CNS (Carcinoma cell lines); assay: Anticancer activity against human Panel CNS (Carcinoma cell lines) assessed as lethality incubated for 48 hrs by Sulphorhodamine B assay; format: functional

| Compound | GI50 [1] | TGI [2] | LC50 (lethal concentration 50) [3] | Activity (Calf thymus DNA [4]) | Activity (Calf thymus DNA [5]) | TGI [6] | LC50 (concentration killing 50% of cells) [7] | LC50 (50% lethal concentration) [8] | GI50 [9] | GI50 [10] | GI50 [11] | TGI [12] | TGI [13] | LC50 (concentration killing 50% of cells) [14] |
| --- | --- | --- | --- | --- | --- | --- | --- | --- | --- | --- | --- | --- | --- | --- |
| OCCN1CCN(c2nc(Nc3ccc(-c4nc5ccccc5[nH]4)cc3)c3cn[nH]c3n2)CC1 | 1.47 µM | 3.26 µM | 5.83 µM | Active | Active | 3.41 µM | 6.09 µM | 5.85 µM | 0.72 µM | 1.57 µM | 1.8 µM | 3.83 µM | 2.96 µM | 5.72 µM |
| Fc1ccc(Nc2nc(Nc3ccc(-c4nc5ccccc5[nH]4)cc3)c3cn[nH]c3n2)cc1 | 2.06 µM | 7.35 µM | 6.92 µM | Active | Active | 3.74 µM | 28.9 µM | 18.2 µM | 1.78 µM | 2.11 µM | 1.99 µM | 4.8 µM | 4.14 µM | 20.4 µM |
